Test [1] in a line: Cytotoxicity against mouse L5178Y cells by MTT assay. In kind it is functional, cell-based. In short, it runs like this: (§1)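 MTT assay on mouse lymphoma L5178Y and human ovarian cancer A2780 cells, as in the earlier reports the paper cites. Positive controls were kahalalide F for L5178Y and cisplatin for A2780. Negative control was medium with 0.1% DMSO. Results are given as IC50 in μM.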
(Tetrazolium assays rely on reduction of a dye to a coloured formazan, in cell work by metabolically active cells.)

Test [2] is described as follows: Cytotoxicity against human A2780 cells by MTT assay. In kind it is functional, cell-based. In short, it runs like this: as §1

The values below come from ChEMBL document CHEMBL3867447, “Cytotoxic 14-Membered Macrolides from a Mangrove-Derived Endophytic Fungus, Pestalotiopsis microspora” (J Nat Prod, 2016).

Regarding `C/C=C1\NC(=O)[C@H](Cc2ccccc2)NC(=O)[C@H](C(C)C)NC(=O)[C@@H]([C@@H](C)CC)NC(=O)[C@@H](NC(=O)[C@H](NC(=O)[C@H](CCCN)NC(=O)[C@H]2CCCN2C(=O)[C@@H](NC(=O)[C@H](NC(=O)[C@@H](NC(=O)[C@@H](NC(=O)CCCC(C)C)C(C)C)[C@@H](C)O)C(C)C)C(C)C)[C@@H](C)CC)[C@@H](C)OC(=O)[C@H](C(C)C)NC1=O`, the concentration for half-maximal inhibition (IC50) in test [1] was found to be 4.3 µM. In other words, the single-digit micromolar range.

Regarding `C[C@H]1CCC/C=C/[C@H](O)[C@H]2O[C@H]2[C@H](O)/C=C/C(=O)O1`, the half-inhibitory concentration (IC50) in test [2] and in test [1] was greater than 50 µM each time. Regarding `C[C@H]1CCC/C=C\[C@H](O)[C@H]2O[C@H]2[C@H](O)/C=C/C(=O)O1`, the 50% inhibitory concentration (IC50) in test [2] and in test [1] was greater than 50 µM throughout. Regarding `C[C@H]1CCC/C=C/[C@H](O)/C=C\[C@H](O)/C=C/C(=O)O1`, the IC50 is greater than 50 µM in test [2] and 21 µM in test [1].

`CO[C@H]1/C=C\CCC[C@H](C)OC(=O)CCC(=O)/C=C\1`: the IC50 in test [2] was greater than 50 µM; in test [1] it was 5.6 µM. As for `C[C@H]1CCC/C=C\[C@H](O)/C=C\[C@H](O)/C=C/C(=O)O1`, the figures for the IC50 in test [2] and in test [1] were 43 µM and 21 µM, respectively. In the case of `C[C@H]1CCC[C@@H](O)/C=C/C=C\[C@@H](O)/C=C/C(=O)O1`, the IC50 in test [2] turned out to be 12 µM; in test [1], 3.9 µM.

In the case of `C[C@H]1CCC[C@@H](O)/C=C/C=C\[C@H](O)/C=C/C(=O)O1`, the IC50 in test [2] came out at 1.2 µM; in test [1], 3.4 µM.

Consider `CO[C@H]1/C=C/C=C\C(=O)CCC(=O)O[C@@H](C)CCC1`, for which the IC50 in test [2] was greater than 50 µM; in test [1], 11 µM. Regarding `C[C@H]1CCCCC[C@H](O)CC[C@H](O)/C=C/C(=O)O1`, the IC50 was greater than 50 µM in test [2] and 39 µM in test [1]. Take `C[C@H]1CCC[C@@H](O)/C=C/C=C\C(=O)CCC(=O)O1`: the values for the half-inhibitory concentration (IC50) in test [2] and in test [1] were 36 µM and greater than 50 µM, respectively. For the compound `CO[C@H]1/C=C\CCC[C@H](C)OC(=O)/C=C/[C@@H](O)/C=C\1`, the IC50 in test [2] was 28 µM; in test [1], 0.7 µM.

A word on the IC50: it is the midpoint of a concentration-inhibition curve. A low value points to inhibition by little substance.
